Test results: ChEMBL document CHEMBL1134284, “The biological effects of structural variation at the meta position of the aromatic rings and at the end of the alkenyl chain in the alkenyldiarylmethane series of non-nucleoside reverse transcriptase inhibitors” (J Med Chem, 2001); call rule not given here

Assays:
[1] = Ratio of CC50/EC50 was determined; assay type: cell-based; conditions: human, CEM-SS cells; read-out: TI
Outline: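 HIV-1 RF–infected CEM-SS cells (RPMI 1640, 10% heat-inactivated FBS, 2 mM glutamine, penicillin/streptomycin), plus mock-infected CEM-SS in parallel. Cell killing and viability were read by MTS/phenazine ethosulfate reduction at 490 nm 6 days after infection. […] Index = CC50 ÷ EC50. Triplicate tests.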

[2] = tested on: Human immunodeficiency virus type 1 (RF/HAT ISOLATE); experiment: Inhibitory concentration for cytopathicity of HIV-1RF in CEM-SS cells; assay type: functional, organism-based; conditions: Human immunodeficiency virus 1, RF
Outline: (§1)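 CEM-SS cells kept in RPMI 1640 with 10% heat-inactivated FBS, 2 mM glutamine, penicillin/streptomycin. Microtiter assay with cytopathic HIV-1 RF, or mock infection for toxicity. Viability read by MTS/phenazine ethosulfate reduction (absorbance 490 nm) 6 days after infection. […] Triplicate.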

[3] = target: Human immunodeficiency virus type 1 reverse transcriptase (Human immunodeficiency virus 1, UniProt Q72547); experiment: Inhibitory activity against HIV-1 Reverse Transcriptase with rCdG as the template primer
Outline: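 Cell-free assay with purified recombinant HIV-1 RT (p66/p51 dimer). Activity measured as [32P]GTP incorporation into the poly(rC)/oligo(dG) homopolymer template/primer. IC50 is reported as inhibition of enzyme activity.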

CEM-SS [4] = experiment: Concentration required for cytotoxicity against mock infected CEM-SS cells; assay type: functional; conditions: Homo sapiens; outline: as §1
CEM-SS [5] = experiment: Inhibitory concentration for cytopathicity of HIV-1RF in CEM-SS cells; Not active; assay type: functional, cell-based, Homo sapiens; outline: as §1

EC50 (CEM-SS [5]) | SMILES | selectivity ratio [1] | EC50 [2] | IC50 [3] | CC50 (CEM-SS [4])
– | COC(=O)c1cc(C(=CCCCC(=O)OC(C)C)c2cc(Br)c(OC)c(C(=O)OC)c2)cc(Br)c1OC | 3.79 | 4.33 µM | 70.8 µM | 16.4 µM
– | CCCOC(=O)CCCC=C(c1cc(Cl)c(OC)c(C(=O)OC)c1)c1cc(Cl)c(OC)c(C(=O)OC)c1 | 10.8 | 1.29 µM | 8.3 µM | 13.9 µM
– | CCOC(=O)CCCC=C(c1cc(C)c(OC)c(C(=O)OC)c1)c1cc(C)c(OC)c(C(=O)OC)c1 | 297 | 0.03 µM | 0.181 µM | 8.91 µM
– | COC(=O)CCCC=C(c1cc(C)c(OC)c(C(=O)OC)c1)c1cc(C)c(OC)c(C(=O)OC)c1 | 24 | 0.25 µM | < 1 µM | 6 µM
– | CCCCCC=C(c1cc(Cl)c(OC)c(C(=O)OC)c1)c1cc(Cl)c(OC)c(C(=O)OC)c1 | > 1.8 | 16 µM | – | > 29.1 µM
– | COC(=O)c1cc(C(=CCCCC(=O)N2CCCCC2)c2cc(C)c(OC)c(C(=O)OC)c2)cc(C)c1OC | 2.74 | 5.37 µM | 7.12 µM | 14.7 µM
– | COC(=O)c1cc(C(=CCCCSC)c2cc(Cl)c(OC)c(C(=O)OC)c2)cc(Cl)c1OC | > 3.77 | 5.31 µM | > 100 µM | > 20 µM
– | CCCOC(=O)CCCC=C(c1cc(C)c(OC)c(C(=O)OC)c1)c1cc(C)c(OC)c(C(=O)OC)c1 | 4.2 | 1.29 µM | 29.7 µM | 5.4 µM
– | CCCCCC=C(c1ccc(OC)c(C(=O)OC)c1)c1ccc(OC)c(C(=O)OC)c1 | – | – | – | 14 µM
– | C#CCCCC=C(c1cc(Br)c(OC)c(C(=O)OC)c1)c1cc(Br)c(OC)c(C(=O)OC)c1 | > 43 | 4.7 µM | 6 µM | > 200 µM
– | COC(=O)c1cc(C(=CCCCc2ccccc2)c2cc(Br)c(OC)c(C(=O)OC)c2)cc(Br)c1OC | > 15 | 13.1 µM | > 100 µM | > 200 µM
– | COC(=O)NCCC=C(c1cc(Br)c(OC)c(C(=O)OC)c1)c1cc(Br)c(OC)c(C(=O)OC)c1 | 40.5 | 0.2 µM | 2.39 µM | 8.1 µM
– | COC(=O)c1cc(C(=CCCCC(=O)SC)c2cc(Cl)c(OC)c(C(=O)OC)c2)cc(Cl)c1OC | 5.15 | 2.42 µM | – | 12.5 µM
– | CCCOC(=O)CCCC=C(c1cc(Br)c(OC)c(C(=O)OC)c1)c1cc(Br)c(OC)c(C(=O)OC)c1 | > 17.5 | 1.14 µM | 9.15 µM | > 20 µM
– | COC(=O)c1cc(C(=CCCCC(=O)N(C)C)c2cc(C)c(OC)c(C(=O)OC)c2)cc(C)c1OC | 4.91 | 1.51 µM | 5.65 µM | 7.4 µM
Not Active | CCCCCC=C(c1cc(C(=O)OC)c(OC)c(C(F)(F)F)c1)c1cc(C(=O)OC)c(OC)c(C(F)(F)F)c1 | – | – | – | 106 µM
– | COC(=O)CCCC=C(c1cc(F)c(OC)c(C(=O)OC)c1)c1cc(F)c(OC)c(C(=O)OC)c1 | 36 | 1.9 µM | – | 68.3 µM
– | CCSC(=O)CCCC=C(c1cc(Cl)c(OC)c(C(=O)OC)c1)c1cc(Cl)c(OC)c(C(=O)OC)c1 | 3.2 | 3.95 µM | – | 12.6 µM
– | COC(=O)c1cc(C(=CCCN2CCOC2=O)c2cc(Cl)c(OC)c(C(=O)OC)c2)cc(Cl)c1OC | 6.02 | 2.15 µM | 9.47 µM | 13 µM
– | COC(=O)NCCC=C(c1cc(C)c(OC)c(C(=O)OC)c1)c1cc(C)c(OC)c(C(=O)OC)c1 | 59 | 0.21 µM | 4.93 µM | 12.4 µM
– | CCCCCC=C(c1cc(F)c(OC)c(C(=O)OC)c1)c1cc(F)c(OC)c(C(=O)OC)c1 | – | – | – | 13.4 µM
– | COC(=O)CCCC=C(c1cc(C(=O)OC)c(OC)c(C(F)(F)F)c1)c1cc(C(=O)OC)c(OC)c(C(F)(F)F)c1 | 1.2 | 14.3 µM | > 200 µM | 17.2 µM

EC50 (CEM-SS [5]) | SMILES | selectivity ratio [1] | EC50 [2] | IC50 [3] | CC50 (CEM-SS [4])
– | COC(=O)c1cc(C(=CCCCC(OC)OC)c2cc(Cl)c(OC)c(C(=O)OC)c2)cc(Cl)c1OC | – | – | > 100 µM | 18.1 µM
– | C#CCCCC=C(c1cc(Cl)c(OC)c(C(=O)OC)c1)c1cc(Cl)c(OC)c(C(=O)OC)c1 | 33 | 1.3 µM | – | 42.7 µM
– | COC(=O)c1cc(C(=CCCCc2ccccc2)c2cc(Cl)c(OC)c(C(=O)OC)c2)cc(Cl)c1OC | > 43 | 1.7 µM | > 100 µM | > 200 µM
– | C=CCCCC=C(c1cc(Br)c(OC)c(C(=O)OC)c1)c1cc(Br)c(OC)c(C(=O)OC)c1 | > 24 | 8.2 µM | 99 µM | > 200 µM
– | CCCCCC=C(c1cc(C)c(OC)c(C(=O)OC)c1)c1cc(C)c(OC)c(C(=O)OC)c1 | 2.5 | 6.8 µM | 1 µM | 17.2 µM
Not Active | COC(=O)c1cc(C(=CCCCS(C)(=O)=O)c2cc(Cl)c(OC)c(C(=O)OC)c2)cc(Cl)c1OC | – | – | – | 14.9 µM
– | CCCCCC=C(c1cc(I)c(OC)c(C(=O)OC)c1)c1cc(I)c(OC)c(C(=O)OC)c1 | – | – | – | > 316 µM
– | COC(=O)c1cc(C(=CCCNC(=O)OCC(C)C)c2cc(C)c(OC)c(C(=O)OC)c2)cc(C)c1OC | 6.73 | 0.76 µM | 2.95 µM | 5.13 µM
– | CCOC(=O)NCCC=C(c1cc(C)c(OC)c(C(=O)OC)c1)c1cc(C)c(OC)c(C(=O)OC)c1 | 5.34 | 0.67 µM | 0.016 µM | 3.59 µM
– | C=CCCCC=C(c1cc(Cl)c(OC)c(C(=O)OC)c1)c1cc(Cl)c(OC)c(C(=O)OC)c1 | > 15 | 13 µM | 258 µM | > 200 µM
Not Active | COC(=O)c1cc(C(=CCCNC(C)=O)c2cc(Cl)c(OC)c(C(=O)OC)c2)cc(Cl)c1OC | – | – | > 100 µM | 19.1 µM
– | COC(=O)NCCC=C(c1cc(Cl)c(OC)c(C(=O)OC)c1)c1cc(Cl)c(OC)c(C(=O)OC)c1 | 10.2 | 1.22 µM | 4.43 µM | 12.4 µM
Not Active | CN/C(S)=N/CCC=C(c1cc(Cl)c(OC)c(C(=O)OC)c1)c1cc(Cl)c(OC)c(C(=O)OC)c1 | – | – | > 100 µM | 1.36 µM
– | COC(=O)c1cc(C(=CCCCC(=O)OCC[Si](C)(C)C)c2cc(C)c(OC)c(C(=O)OC)c2)cc(C)c1OC | > 2.1 | 95.4 µM | > 100 µM | > 200 µM
– | COC(=O)c1cc(C(=CCCCC(=O)OC(C)C)c2cc(Cl)c(OC)c(C(=O)OC)c2)cc(Cl)c1OC | 42.9 | 0.84 µM | > 100 µM | 36.1 µM
Not Active | CCNC(=O)NCCC=C(c1cc(Cl)c(OC)c(C(=O)OC)c1)c1cc(Cl)c(OC)c(C(=O)OC)c1 | – | – | > 100 µM | 14.6 µM
– | CCOC(=O)NCCC=C(c1cc(Cl)c(OC)c(C(=O)OC)c1)c1cc(Cl)c(OC)c(C(=O)OC)c1 | 17.2 | 0.71 µM | 1.93 µM | 12.2 µM
– | COC(=O)c1cc(C(=CCCCC(=O)N(C)C)c2cc(Cl)c(OC)c(C(=O)OC)c2)cc(Cl)c1OC | 6.94 | 0.38 µM | 0.687 µM | 2.65 µM
– | COC(=O)c1cc(C(=CCCN2CCOC2=O)c2cc(Br)c(OC)c(C(=O)OC)c2)cc(Br)c1OC | 104 | 0.02 µM | 0.499 µM | 1.95 µM
Not Active | COC(=O)c1cc(C(=CCCCC(=O)N2CCCCC2)c2cc(Cl)c(OC)c(C(=O)OC)c2)cc(Cl)c1OC | – | – | > 100 µM | 3.59 µM
– | COC(=O)c1cc(C(=CCCC[S+](C)[O-])c2cc(Cl)c(OC)c(C(=O)OC)c2)cc(Cl)c1OC (stereo not drawn) | 3.15 | 11.7 µM | – | 36.9 µM

SMILES | EC50 (CEM-SS [5]) | selectivity ratio [1] | EC50 [2] | IC50 [3] | CC50 (CEM-SS [4])
COC(=O)c1cc(C(=CCCNC(=O)OCC(C)C)c2cc(Cl)c(OC)c(C(=O)OC)c2)cc(Cl)c1OC | Not Active | – | – | 65.4 µM | 17.2 µM
COC(=O)c1cc(C(=CCCCC(=O)OC(C)C)c2cc(C)c(OC)c(C(=O)OC)c2)cc(C)c1OC | Not Active | – | – | 60.4 µM | 4.32 µM
